Measured values taken from ChEMBL document CHEMBL1933017, “Synthesis and biological evaluation of some thiazolidinones as antimicrobial agents” (2012).
In brackets after ≈: the same amount, converted by molar mass.

Columns and labels:
Shigella flexneri [1] = assay: Antibacterial activity against Shigella flexneri after 24 hrs by agar streak dilution method; format: functional
Method in brief: (§1)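 MIC by agar streak dilution. Graded amounts of DMSO stock (100 μg/mL) were mixed into molten sterile nutrient agar and poured 4–5 mm deep. Serial concentrations spanned 3.12–100 µg/mL. Plates were inoculated with about 10⁵ CFU/mL of bacterial suspension and incubated at (37 ± 1) °C for 24 h. Each value is the mean of three independent experiments.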

Staphylococcus aureus [2] = assay: Antibacterial activity against Staphylococcus aureus at 100 ug/disc after 24 hrs by disc diffusion method; format: functional; settings: read-out: DIZ
Method in brief: (§2)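 Paper disc diffusion on autoclaved Mueller-Hinton agar poured 5 mm deep. Agar was swab-inoculated with 10⁵ CFU/mL suspension (0.5 McFarland). Discs 6.25 mm across were soaked in compound solution in DMSO (3.12–100 µg/mL) and plates incubated 24 h at (37 ± 1) °C. Read-out was inhibition zone (mm). DMSO control disc; ciprofloxacin or ketoconazole reference, 100 µg/disc. Mean of three independent experiments.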

Candida albicans [3] = assay: Antifungal activity against Candida albicans at 100 ug/disc after 24 hrs by disc diffusion method; format: functional; settings: read-out: DIZ; method in brief: as §2
Escherichia coli [4] = assay: Antibacterial activity against Escherichia coli after 24 hrs by agar streak dilution method; format: functional; method in brief: as §1
Aspergillus fumigatus [5] = assay: Antifungal activity against Aspergillus fumigatus after 48 hrs by agar streak dilution method; format: functional
Method in brief: (§3)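 Fungal MIC by agar streak dilution on Sabouraud dextrose agar, poured 4–5 mm deep. Compound from a DMSO stock (100 μg/mL) was incorporated at serial concentrations of 3.12–100 µg/mL. Plates were inoculated with about 10⁵ CFU/mL of suspension and incubated at (37 ± 1) °C for 48 h. Each value is the mean of three independent experiments.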

Staphylococcus aureus [6] = assay: Antibacterial activity against Staphylococcus aureus after 24 hrs by agar streak dilution method; format: functional; method in brief: as §1
Escherichia coli [7] = assay: Antibacterial activity against Escherichia coli at 100 ug/disc after 24 hrs by disc diffusion method; format: functional; settings: read-out: DIZ; method in brief: as §2
Shigella flexneri [8] = assay: Antibacterial activity against Shigella flexneri at 100 ug/disc after 24 hrs by disc diffusion method; format: functional; settings: read-out: DIZ; method in brief: as §2
Bacillus cereus [9] = assay: Antibacterial activity against Bacillus cereus after 24 hrs by agar streak dilution method; format: functional; method in brief: as §1
Bacillus cereus [10] = assay: Antibacterial activity against Bacillus cereus at 100 ug/disc after 24 hrs by disc diffusion method; format: functional; settings: read-out: DIZ; method in brief: as §2
Pseudomonas aeruginosa [11] = assay: Antibacterial activity against Pseudomonas aeruginosa at 100 ug/disc after 24 hrs by disc diffusion method; format: functional; settings: read-out: DIZ; method in brief: as §2
Aspergillus niger [12] = assay: Antifungal activity against Aspergillus niger at 100 ug/disc after 24 hrs by disc diffusion method; format: functional; settings: read-out: DIZ; method in brief: as §2
Proteus vulgaris [13] = assay: Antibacterial activity against Proteus vulgaris after 24 hrs by agar streak dilution method; format: functional; method in brief: as §1
Aspergillus niger [14] = assay: Antifungal activity against Aspergillus niger after 48 hrs by agar streak dilution method; format: functional; method in brief: as §3
Proteus vulgaris [15] = assay: Antibacterial activity against Proteus vulgaris at 100 ug/disc after 24 hrs by disc diffusion method; format: functional; settings: read-out: DIZ; method in brief: as §2
Klebsiella pneumoniae [16] = assay: Antibacterial activity against Klebsiella pneumoniae […] after 24 hrs by agar streak dilution method; format: functional
Aspergillus clavatus [17] = assay: Antifungal activity against Aspergillus clavatus after 48 hrs by agar streak dilution method; format: functional; method in brief: as §3
Salmonella typhi [18] = assay: Antibacterial activity against Salmonella Typhi after 24 hrs by agar streak dilution method; format: functional, Salmonella enterica subsp. enterica serovar Typhi; settings: Salmonella enterica
Method in brief: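 Agar streak dilution: DMSO stock (100 µg/mL) graded into molten sterile nutrient agar, poured 4–5 mm deep and solidified. Plates carry serial dilutions spanning 3.12–100 µg/mL. Applied ~10⁵ CFU/mL suspension, then incubated 24 h at (37 ± 1) °C. MIC read as the lowest inhibitory concentration; each value is the mean of three independent experiments.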

Salmonella typhi [19] = assay: Antibacterial activity against Salmonella Typhi at 100 ug/disc after 24 hrs by disc diffusion method; format: functional, Salmonella enterica subsp. enterica serovar Typhi; settings: Salmonella enterica, read-out: DIZ
Method in brief: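 Paper disc diffusion on Mueller-Hinton agar poured 5 mm deep; 10⁵ CFU/mL suspension (0.5 McFarland) swabbed over surface. 6.25 mm filter paper discs soaked in compound in DMSO, incubated 24 h at (37 ± 1) °C; inhibition zone diameter in mm. DMSO disc as blank; ciprofloxacin 100 µg/disc as reference. Mean of three independent experiments.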

Candida albicans [20] = assay: Antifungal activity against Candida albicans after 48 hrs by agar streak dilution method; format: functional; method in brief: as §3
Klebsiella pneumoniae [21] = assay: Antibacterial activity against Klebsiella pneumoniae at 100 ug/disc after 24 hrs by disc diffusion method; format: functional; settings: read-out: DIZ; method in brief: as §2
Aspergillus fumigatus [22] = assay: Antifungal activity against Aspergillus fumigatus at 100 ug/disc after 24 hrs by disc diffusion method; format: functional; settings: read-out: DIZ; method in brief: as §2
Pseudomonas aeruginosa [23] = assay: Antibacterial activity against Pseudomonas aeruginosa […] after 24 hrs by agar streak dilution method; format: functional
Aspergillus clavatus [24] = assay: Antifungal activity against Aspergillus clavatus at 100 ug/disc after 24 hrs by disc diffusion method; format: functional; settings: read-out: DIZ; method in brief: as §2

Structure (SMILES) | MIC (Shigella flexneri [1]) | zone of inhibition at 100 µg/disc (Staphylococcus aureus [2]) | zone of inhibition at 100 µg/disc (Candida albicans [3]) | MIC (Escherichia coli [4]) | MIC (Aspergillus fumigatus [5]) | MIC (Staphylococcus aureus [6]) | zone of inhibition at 100 µg/disc (Escherichia coli [7]) | zone of inhibition at 100 µg/disc (Shigella flexneri [8]) | MIC (Bacillus cereus [9]) | zone of inhibition at 100 µg/disc (Bacillus cereus [10]) | zone of inhibition at 100 µg/disc (Pseudomonas aeruginosa [11]) | zone of inhibition at 100 µg/disc (Aspergillus niger [12]) | MIC (Proteus vulgaris [13]) | MIC (Aspergillus niger [14]) | zone of inhibition at 100 µg/disc (Proteus vulgaris [15]) | MIC (Klebsiella pneumoniae [16]) | MIC (Aspergillus clavatus [17]) | MIC (Salmonella typhi [18]) | zone of inhibition at 100 µg/disc (Salmonella typhi [19]) | MIC (Candida albicans [20]) | further results
CCN1CCN(CC2SC(c3cccc(F)c3)N(c3ccc(Nc4nc(Oc5cc(=O)n(C)c6ccccc56)nc(N(C)C)n4)cc3)C2=O)CC1 (centres undefined) | 12.5 µg/mL (≈ 17.6 µM) | 20 mm | 25 mm | 6.25 µg/mL (≈ 8.8 µM) | 50 µg/mL (≈ 70.4 µM) | 12.5 µg/mL (≈ 17.6 µM) | 23 mm | 25 mm | 6.25 µg/mL (≈ 8.8 µM) | 23 mm | 20 mm | 25 mm | 50 µg/mL (≈ 70.4 µM) | 12.5 µg/mL (≈ 17.6 µM) | 19 mm | 25 µg/mL (≈ 35.2 µM) | 50 µg/mL (≈ 70.4 µM) | 6.25 µg/mL (≈ 8.8 µM) | 24 mm | 25 µg/mL (≈ 35.2 µM) | zone of inhibition at 100 µg/disc (Klebsiella pneumoniae [21]): 22 mm; zone of inhibition at 100 µg/disc (Aspergillus fumigatus [22]): 24 mm; MIC (Pseudomonas aeruginosa [23]): 50 µg/mL (≈ 70.4 µM); zone of inhibition at 100 µg/disc (Aspergillus clavatus [24]): 24 mm
CCN1CCN(CC2SC(c3ccc(Cl)cc3)N(c3ccc(Nc4nc(Oc5cc(=O)n(C)c6ccccc56)nc(N(C)C)n4)cc3)C2=O)CC1 (centres undefined) | 12.5 µg/mL (≈ 17.2 µM) | 26 mm | 27 mm | 12.5 µg/mL (≈ 17.2 µM) | 12.5 µg/mL (≈ 17.2 µM) | 6.25 µg/mL (≈ 8.61 µM) | 27 mm | 26 mm | 6.25 µg/mL (≈ 8.61 µM) | 28 mm | 23 mm | 26 mm | 25 µg/mL (≈ 34.4 µM) | 25 µg/mL (≈ 34.4 µM) | 25 mm | 6.25 µg/mL (≈ 8.61 µM) | 12.5 µg/mL (≈ 17.2 µM) | 50 µg/mL (≈ 68.8 µM) | 20 mm | 12.5 µg/mL (≈ 17.2 µM) | zone of inhibition at 100 µg/disc (Klebsiella pneumoniae [21]): 26 mm; zone of inhibition at 100 µg/disc (Aspergillus fumigatus [22]): 26 mm; MIC (Pseudomonas aeruginosa [23]): 50 µg/mL (≈ 68.8 µM); zone of inhibition at 100 µg/disc (Aspergillus clavatus [24]): 23 mm
CCN1CCN(CC2SC(c3ccc([N+](=O)[O-])cc3)N(c3ccc(Nc4nc(Oc5cc(=O)n(C)c6ccccc56)nc(N(C)C)n4)cc3)C2=O)CC1 (centres undefined) | 50 µg/mL (≈ 67.9 µM) | 22 mm | 17 mm | 100 µg/mL (≈ 136 µM) | 100 µg/mL (≈ 136 µM) | 50 µg/mL (≈ 67.9 µM) | 24 mm | 22 mm | 50 µg/mL (≈ 67.9 µM) | 22 mm | 18 mm | 23 mm | 50 µg/mL (≈ 67.9 µM) | 50 µg/mL (≈ 67.9 µM) | 25 mm | 50 µg/mL (≈ 67.9 µM) | 100 µg/mL (≈ 136 µM) | 100 µg/mL (≈ 136 µM) | 22 mm | 100 µg/mL (≈ 136 µM) | zone of inhibition at 100 µg/disc (Klebsiella pneumoniae [21]): 23 mm; zone of inhibition at 100 µg/disc (Aspergillus fumigatus [22]): 20 mm; MIC (Pseudomonas aeruginosa [23]): 100 µg/mL (≈ 136 µM); zone of inhibition at 100 µg/disc (Aspergillus clavatus [24]): 21 mm
CCN1CCN(CC2SC(c3ccccc3[N+](=O)[O-])N(c3ccc(Nc4nc(Oc5cc(=O)n(C)c6ccccc56)nc(N(C)C)n4)cc3)C2=O)CC1 (centres undefined) | 100 µg/mL (≈ 136 µM) | 13 mm | 19 mm | 100 µg/mL (≈ 136 µM) | 100 µg/mL (≈ 136 µM) | 100 µg/mL (≈ 136 µM) | 14 mm | 14 mm | 50 µg/mL (≈ 67.9 µM) | 17 mm | 16 mm | < 10 mm | 100 µg/mL (≈ 136 µM) | 100 µg/mL (≈ 136 µM) | 17 mm | 100 µg/mL (≈ 136 µM) | 100 µg/mL (≈ 136 µM) | 100 µg/mL (≈ 136 µM) | 15 mm | 100 µg/mL (≈ 136 µM) | zone of inhibition at 100 µg/disc (Klebsiella pneumoniae [21]): 15 mm; zone of inhibition at 100 µg/disc (Aspergillus fumigatus [22]): 13 mm; MIC (Pseudomonas aeruginosa [23]): 100 µg/mL (≈ 136 µM); zone of inhibition at 100 µg/disc (Aspergillus clavatus [24]): 15 mm
CCN1CCN(CC2SC(c3ccc(O)cc3)N(c3ccc(Nc4nc(Oc5cc(=O)n(C)c6ccccc56)nc(N(C)C)n4)cc3)C2=O)CC1 (centres undefined) | 100 µg/mL (≈ 141 µM) | 23 mm | 19 mm | 50 µg/mL (≈ 70.6 µM) | 50 µg/mL (≈ 70.6 µM) | 25 µg/mL (≈ 35.3 µM) | 16 mm | 13 mm | 50 µg/mL (≈ 70.6 µM) | 20 mm | 14 mm | 18 mm | 100 µg/mL (≈ 141 µM) | 100 µg/mL (≈ 141 µM) | 16 mm | 50 µg/mL (≈ 70.6 µM) | 100 µg/mL (≈ 141 µM) | 50 µg/mL (≈ 70.6 µM) | 17 mm | 100 µg/mL (≈ 141 µM) | zone of inhibition at 100 µg/disc (Klebsiella pneumoniae [21]): 19 mm; zone of inhibition at 100 µg/disc (Aspergillus fumigatus [22]): 21 mm; MIC (Pseudomonas aeruginosa [23]): 100 µg/mL (≈ 141 µM); zone of inhibition at 100 µg/disc (Aspergillus clavatus [24]): 21 mm
CCN1CCN(CC2SC(c3ccc(Br)cc3)N(c3ccc(Nc4nc(Oc5cc(=O)n(C)c6ccccc56)nc(N(C)C)n4)cc3)C2=O)CC1 (centres undefined) | 100 µg/mL (≈ 130 µM) | 15 mm | 12 mm | 100 µg/mL (≈ 130 µM) | 100 µg/mL (≈ 130 µM) | 100 µg/mL (≈ 130 µM) | 19 mm | 15 mm | 100 µg/mL (≈ 130 µM) | 18 mm | 16 mm | 14 mm | 100 µg/mL (≈ 130 µM) | 100 µg/mL (≈ 130 µM) | 17 mm | 100 µg/mL (≈ 130 µM) | 100 µg/mL (≈ 130 µM) | 100 µg/mL (≈ 130 µM) | 17 mm | 100 µg/mL (≈ 130 µM) | zone of inhibition at 100 µg/disc (Klebsiella pneumoniae [21]): 19 mm; zone of inhibition at 100 µg/disc (Aspergillus fumigatus [22]): 14 mm; MIC (Pseudomonas aeruginosa [23]): 100 µg/mL (≈ 130 µM); zone of inhibition at 100 µg/disc (Aspergillus clavatus [24]): 16 mm
